Values after ≈ are worked out from the molar mass of the structure shown.
Experiments:
Chitinase = Chitinase (Hypocrea rufa, UniProt D2K848); assay: Inhibition of Trichoderma viride chitinase incubated for 10 mins to 3 hrs using 4-nitrophenyl N-acetyl-beta-D-glucosaminide substrate by spectrophotometry
Procedure, shortened: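 Commercial Trichoderma viride chitinase preincubated with varying inhibitor concentrations directly in the reading plate, room temperature, 3 h. Substrate 4-nitrophenyl N-acetyl-β-D-glucosaminide then added. […] IC50 and Ki calculated from these readings.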

Candida parapsilosis = assay: Antifungal activity against Candida parapsilosis incubated for 24 hrs by visual and spectrophotometry method; format: functional; conditions: Lodderomyces parapsilosis
Candida tropicalis = assay: Antifungal activity against Candida tropicalis incubated for 24 hrs by visual and spectrophotometry method; format: functional
Candida albicans = assay: Antifungal activity against Candida albicans incubated for 24 hrs by visual and spectrophotometry method; format: functional
Nakaseomyces glabratus = assay: Antifungal activity against Candida glabrata incubated for 24 hrs by visual and spectrophotometry method; format: functional
[1] = system: Meyerozyma guilliermondii; assay: Antifungal activity against Candida guillermondii incubated for 24 hrs by visual and spectrophotometry method; format: functional
Kluyveromyces marxianus = assay: Antifungal activity against Candida kefyr incubated for 24 hrs by visual and spectrophotometry method; format: functional
Pichia kudriavzevii = assay: Antifungal activity against Candida krusei incubated for 24 hrs by visual and spectrophotometry method; format: functional

Chitinase, sequence (D2K848 whole entry): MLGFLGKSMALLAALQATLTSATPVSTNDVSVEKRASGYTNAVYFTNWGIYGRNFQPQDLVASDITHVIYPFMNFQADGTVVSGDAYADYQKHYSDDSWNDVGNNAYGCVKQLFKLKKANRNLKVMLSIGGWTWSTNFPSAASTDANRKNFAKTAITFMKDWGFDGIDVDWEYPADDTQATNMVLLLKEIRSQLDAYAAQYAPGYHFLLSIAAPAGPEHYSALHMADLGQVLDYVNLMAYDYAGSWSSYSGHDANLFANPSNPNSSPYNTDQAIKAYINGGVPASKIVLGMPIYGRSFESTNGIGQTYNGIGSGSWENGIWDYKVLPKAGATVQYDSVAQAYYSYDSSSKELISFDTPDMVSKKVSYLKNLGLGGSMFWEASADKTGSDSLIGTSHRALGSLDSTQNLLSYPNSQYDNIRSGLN

| Compound | IC50 (Chitinase) | Ki (Chitinase) | MIC90 (Candida parapsilosis) | MIC90 (Candida tropicalis) | MIC90 (Candida albicans) | MIC90 (Nakaseomyces glabratus) | MIC90 [1] | MIC90 (Kluyveromyces marxianus) | MIC90 (Pichia kudriavzevii) |
| --- | --- | --- | --- | --- | --- | --- | --- | --- | --- |
| C/C=C/CNC(=N)NCCCCCCCCN1CCCCCCCCNC(=N)NC1=O | 157 µM | 50.8 µM |  |  |  |  |  |  |  |
| C/C=C/CNC(=N)NCCCCCCCCN1CCCCCCOc2ccccc2CNC(=N)NC1=O | 35.5 µM | 14.1 µM | 2 µg/mL (≈ 3.89 µM) | 1 µg/mL (≈ 1.95 µM) | 4 µg/mL (≈ 7.79 µM) | 16 µg/mL (≈ 31.1 µM) | 2 µg/mL (≈ 3.89 µM) | 2 µg/mL (≈ 3.89 µM) | 4 µg/mL (≈ 7.79 µM) |
| C/C=C/CNC(=N)NCCCCCCCCN1CCCCCOc2ccccc2CNC(=N)NC1=O | 55 µM | 17.8 µM |  |  |  |  |  |  |  |
| CNC(=O)NC(=N)NCCCCCCCCN1CCCCCCOc2ccccc2CNC(=N)NC1=O | 0.68 µM | 0.22 µM | 25 µg/mL (≈ 48.4 µM) | 12 µg/mL (≈ 23.2 µM) | 25 µg/mL (≈ 48.4 µM) | 25 µg/mL (≈ 48.4 µM) | 25 µg/mL (≈ 48.4 µM) | 6 µg/mL (≈ 11.6 µM) | 12 µg/mL (≈ 23.2 µM) |
| C#CCNC(=N)NCCCCCCN1CCCCCCCCNC(=N)NC1=O | 97 µM | 31.3 µM |  |  |  |  |  |  |  |
| CCNC(=N)NCCCCCCN1CCCCCCCCNC(=N)NC1=O | 140 µM | 45.3 µM |  |  |  |  |  |  |  |
| N=C(NCCCCCCCCN1CCCCCCCCNC(=N)NC1=O)NCC1CC1 | 130 µM | 42 µM |  |  |  |  |  |  |  |
| C=C(C)CNC(=N)NCCCCCCN1CCCCCCCCNC(=N)NC1=O | 108 µM | 34.8 µM |  |  |  |  |  |  |  |
| C/C=C/CNC(=N)NCCCCCCN1CCCCCCCCNC(=N)NC1=O | 111 µM | 35.8 µM |  |  |  |  |  |  |  |

Source: ChEMBL document CHEMBL4033747, “Design and synthesis of a novel inhibitor of T. Viride chitinase through an in silico target fishing protocol” (Bioorg Med Chem Lett, 2017)
